Article PMC6598223 (Saudi Pharmaceutical Journal : SPJ, 2019)
Like-named read-outs stand apart in the source and are kept apart here.

Assays:
HeLa cells [1] = experiment: Alamar Blue cytotoxicity assay, HeLa; format: cell-based, human; settings: read-out: 24 h IC50 HeLa
Outline: (§1)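 Cells grown in DMEM with L-glutamine, 10% FBS and 1% penicillin–streptomycin at 37 °C, 5% CO2. They were seeded at 1 × 10^4 cells/well and grown 24 h, then given test compound dilutions in growth medium for 24 h. Alamar Blue was added (final 10 μg/ml) for 2–4 h at 37 °C, and fluorescence was read ([…]). Viability was calculated per line, and IC50s were averaged across HeLa, A549 and MDA-MB-231.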

A549 cells = experiment: Alamar Blue cytotoxicity assay, A549; format: cell-based, human
Outline: as §1

MDA-MB-231 cells = experiment: Alamar Blue cytotoxicity assay, MDA-MB-231; format: cell-based, human; settings: read-out: 24 h IC50 MDA-MB-231
Outline: as §1

[2] = test system: HeLa, A549 and MDA-MB-231 cells; experiment: Average cytotoxicity over the tested cell lines; format: cell-based; settings: Homo sapiens, 24 h, read-out: average IC50 against the tested cell lines
Outline: as §1

EGFR = EGFR (Homo sapiens, UniProt P00533); experiment: biochemical
Chain of EGFR (P00533 25-1210): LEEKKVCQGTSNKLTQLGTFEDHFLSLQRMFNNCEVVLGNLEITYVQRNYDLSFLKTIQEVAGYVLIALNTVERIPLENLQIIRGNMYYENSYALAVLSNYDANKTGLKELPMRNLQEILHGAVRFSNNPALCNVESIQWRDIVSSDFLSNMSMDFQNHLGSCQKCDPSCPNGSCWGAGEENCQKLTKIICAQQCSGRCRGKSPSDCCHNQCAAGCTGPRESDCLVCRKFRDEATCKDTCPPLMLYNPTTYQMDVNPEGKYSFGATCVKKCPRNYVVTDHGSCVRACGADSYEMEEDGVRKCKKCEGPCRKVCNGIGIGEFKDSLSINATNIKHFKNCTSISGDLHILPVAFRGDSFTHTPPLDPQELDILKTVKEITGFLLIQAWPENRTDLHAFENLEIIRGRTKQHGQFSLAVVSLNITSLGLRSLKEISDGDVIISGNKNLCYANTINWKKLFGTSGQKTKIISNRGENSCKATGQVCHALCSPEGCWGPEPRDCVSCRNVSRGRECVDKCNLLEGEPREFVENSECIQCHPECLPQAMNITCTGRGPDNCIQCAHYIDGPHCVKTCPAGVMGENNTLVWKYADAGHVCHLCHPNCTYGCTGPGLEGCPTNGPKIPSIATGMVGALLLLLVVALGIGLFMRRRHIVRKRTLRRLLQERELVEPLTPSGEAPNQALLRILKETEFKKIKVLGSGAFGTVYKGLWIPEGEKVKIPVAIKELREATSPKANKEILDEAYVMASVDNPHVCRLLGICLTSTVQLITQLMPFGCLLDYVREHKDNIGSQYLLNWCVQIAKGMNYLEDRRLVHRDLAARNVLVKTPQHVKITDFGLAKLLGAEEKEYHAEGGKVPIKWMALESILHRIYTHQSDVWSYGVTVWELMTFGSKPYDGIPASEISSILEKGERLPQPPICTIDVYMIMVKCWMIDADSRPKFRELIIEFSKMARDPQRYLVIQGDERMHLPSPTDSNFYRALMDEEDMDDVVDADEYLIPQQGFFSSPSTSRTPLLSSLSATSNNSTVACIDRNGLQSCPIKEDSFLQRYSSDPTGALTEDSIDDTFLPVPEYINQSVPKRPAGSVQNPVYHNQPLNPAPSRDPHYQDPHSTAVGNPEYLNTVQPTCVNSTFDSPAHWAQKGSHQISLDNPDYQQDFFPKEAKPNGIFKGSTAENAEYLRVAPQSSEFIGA

VEGFR2 = VEGFR2 (Homo sapiens, UniProt P35968); experiment: biochemical
Chain of VEGFR2 (P35968 20-1356): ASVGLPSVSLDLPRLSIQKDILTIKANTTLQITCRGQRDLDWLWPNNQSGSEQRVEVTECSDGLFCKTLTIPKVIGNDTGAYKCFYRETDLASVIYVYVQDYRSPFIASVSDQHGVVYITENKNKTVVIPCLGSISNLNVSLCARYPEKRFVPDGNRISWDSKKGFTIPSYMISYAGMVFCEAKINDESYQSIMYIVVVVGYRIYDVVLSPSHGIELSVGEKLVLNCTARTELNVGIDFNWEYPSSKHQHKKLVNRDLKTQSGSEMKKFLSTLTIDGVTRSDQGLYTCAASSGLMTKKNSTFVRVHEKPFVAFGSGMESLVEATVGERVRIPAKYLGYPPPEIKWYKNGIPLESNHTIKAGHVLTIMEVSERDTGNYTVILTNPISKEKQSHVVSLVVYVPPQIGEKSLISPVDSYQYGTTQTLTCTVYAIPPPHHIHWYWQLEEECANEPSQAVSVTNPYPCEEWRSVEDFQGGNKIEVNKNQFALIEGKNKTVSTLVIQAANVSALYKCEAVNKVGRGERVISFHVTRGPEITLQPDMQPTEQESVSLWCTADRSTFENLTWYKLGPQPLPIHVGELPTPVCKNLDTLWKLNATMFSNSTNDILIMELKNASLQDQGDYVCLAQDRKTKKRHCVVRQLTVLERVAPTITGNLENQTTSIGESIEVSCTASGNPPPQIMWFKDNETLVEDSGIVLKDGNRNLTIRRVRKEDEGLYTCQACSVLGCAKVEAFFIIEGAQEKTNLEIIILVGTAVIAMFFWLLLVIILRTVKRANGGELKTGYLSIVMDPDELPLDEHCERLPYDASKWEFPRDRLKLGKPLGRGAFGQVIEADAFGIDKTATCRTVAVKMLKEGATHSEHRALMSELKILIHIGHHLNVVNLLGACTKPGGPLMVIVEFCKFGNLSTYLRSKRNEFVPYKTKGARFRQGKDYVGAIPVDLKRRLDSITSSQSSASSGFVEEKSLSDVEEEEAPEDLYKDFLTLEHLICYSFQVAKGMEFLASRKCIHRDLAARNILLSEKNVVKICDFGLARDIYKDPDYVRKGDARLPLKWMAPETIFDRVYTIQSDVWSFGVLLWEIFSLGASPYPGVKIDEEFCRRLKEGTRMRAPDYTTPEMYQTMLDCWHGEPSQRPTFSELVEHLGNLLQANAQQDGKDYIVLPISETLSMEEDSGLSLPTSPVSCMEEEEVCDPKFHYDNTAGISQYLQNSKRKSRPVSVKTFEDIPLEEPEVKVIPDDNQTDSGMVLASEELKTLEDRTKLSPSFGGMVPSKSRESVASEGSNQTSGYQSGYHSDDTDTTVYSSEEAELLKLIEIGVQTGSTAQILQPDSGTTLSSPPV

HeLa cells [3] = experiment: Annexin V/PI apoptosis assay; format: cell-based, human; settings: 24 h
Outline: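 HeLa cells were exposed to test compound at 5 or 10 μM for 24 h, with an untreated control. Apoptotic versus necrotic death was scored by annexin V/PI staining, reported as percentage of cells undergoing apoptosis.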

[4] = test system: caspase-3/7 in HeLa cells; experiment: Caspase-3/7 activity assay; format: cell-based, human; settings: 10 μM, 24 h
Outline: (§2)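 HeLa cells were seeded at 1 × 10^5/well in duplicate and grown 24 h. They were then treated with test compound at 1, 5, 10 and 20 µM, with 0.1% DMSO (v/v) as control. After 24 h, activity was measured with the Caspase-Glo 3/7 (caspase-3/7), Caspase-Glo 8 (caspase-8) or Caspase-Glo 9 (caspase-9) kit.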

caspase-8 in HeLa cells = experiment: Caspase-8 activity assay; format: cell-based, human; settings: 5 and 10 μM, 24 h
Outline: as §2

caspase-9 in HeLa cells = experiment: Caspase-9 activity assay; format: cell-based, human; settings: 5 and 10 μM, 24 h
Outline: as §2

HeLa cells [5] = experiment: ROS production; format: cell-based, human; settings: 40 μM, 24 h
Outline: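 HeLa cells were treated with test compound at 10 or 40 µM for 24 h, with 0.1% DMSO (v/v) as control. Intracellular superoxide was detected with the Muse Oxidative Stress Kit, and cells were analysed on a Muse Cell Analyzer. The read-out was the percentage of cells with elevated ROS.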

[6] = Homo sapiens, A549, 24 h, read-out: 24 h IC50 A549, Alamar Blue, 24 h treatment
[7] = read-out: 24 h IC50 A549, Alamar Blue, 24 h treatment

| Compound | IC50 (HeLa cells [1]; Homo sapiens, HeLa, 24 h) | IC50 (A549 cells; [6]) | IC50 (MDA-MB-231 cells; Homo sapiens, MDA-MB-231, 24 h) | IC50 [2] | also measured |
| --- | --- | --- | --- | --- | --- |
| CCOC(=O)CN1C(=O)NC(c2ccccc2)(c2ccccc2)C1=O [Compound 2, ethyl (5,5-diphenylhydantoin-3-yl)acetate] | 241 ± 1.3 µM | 108 ± 3.7 µM | 263 ± 3.4 µM | – | – |
| O=C(CN1C(=O)NC(c2ccccc2)(c2ccccc2)C1=O)NN=C1C(=O)Nc2ccc(Br)cc21 [Compound 17, N′-(5-Bromo-2-oxoindolin-3-ylidene)-2-(2,5-dioxo-4,4-diphenylimidazolidin-1-yl)acetohydrazide] | 29 ± 1.7 µM | 77 ± 1.5 µM | 138 ± 2.6 µM | 81 µM | – |
| O=C(CN1C(=O)NC(c2ccccc2)(c2ccccc2)C1=O)NN=C1C(=O)Nc2ccc(Cl)cc21 [Compound 15, N′-(5-Chloro-2-oxoindolin-3-ylidene)-2-(2,5-dioxo-4,4-diphenylimidazolidin-1-yl)acetohydrazide] | 53 ± 2.2 µM | 72 ± 3 µM | 311 ± 5.5 µM | – | – |
| O=C(CN1C(=O)NC(c2ccccc2)(c2ccccc2)C1=O)NN=Cc1ccc2c(c1)OCO2 [Compound 10, N′-(Benzo[d][1,3]dioxol-5-ylmethylene)-2-(2,5-dioxo-4,4-diphenylimidazolidin-1-yl)acetohydrazide] | 113 ± 0.9 µM | 267 ± 6 µM | 200 ± 4.1 µM | – | – |
| NNC(=O)CN1C(=O)NC(c2ccccc2)(c2ccccc2)C1=O [Compound 3, 2-(2,4-dioxo-5,5-diphenylimidazolidin-3-yl)acetohydrazide] | 236 ± 3.5 µM | 278 ± 7.5 µM | 278 ± 2 µM | – | – |
| O=C(CN1C(=O)NC(c2ccccc2)(c2ccccc2)C1=O)NN=C1C(=O)Nc2ccccc21 [Compound 14, 2-(2,5-Dioxo-4,4-diphenylimidazolidin-1-yl)-N′-(2-oxoindolin-3-ylidene)acetohydrazide] | 30 ± 2.6 µM | 116 ± 1.6 µM | 123 ± 0.8 µM | – | – |
| COc1cc(C=NNC(=O)CN2C(=O)NC(c3ccccc3)(c3ccccc3)C2=O)cc(OC)c1OC [Compound 11, 2-(2,5-Dioxo-4,4-diphenylimidazolidin-1-yl)-N′-(3,4,5-trimethoxybenzylidene)acetohydrazide] | 53 ± 2.1 µM | 170 ± 4.2 µM | 133 ± 0.7 µM | – | – |
| O=C(CN1C(=O)NC(c2ccccc2)(c2ccccc2)C1=O)NN=Cc1c[nH]c2ccccc12 [Compound 13, N′-((1H-indol-3-yl)methylene)-2-(2,5-dioxo-4,4-diphenylimidazolidin-1-yl)acetohydrazide] | 10 ± 2.1 µM | 160 ± 0.8 µM | 156 ± 3.1 µM | 109 µM | IC50 (EGFR): 0.1 ± 0.02 µM; IC50 (VEGFR2): 0.47 ± 0.09 µM |
| O=C(CN1C(=O)NC(c2ccccc2)(c2ccccc2)C1=O)NN=C1C(=O)Nc2ccc(F)cc21 [Compound 16, 2-(2,5-Dioxo-4,4-diphenylimidazolidin-1-yl)-N′-(5-fluoro-2-oxoindolin-3-ylidene)acetohydrazide] | 18.5 ± 1.6 µM | 95 ± 1 µM | 64 ± 0.6 µM | 59 µM | IC50 (EGFR): 6.17 ± 0.22 µM; IC50 (VEGFR2): 0.09 ± 0.01 µM; percentage of apoptotic cells (HeLa cells [3]; 5 μM): 48.6%; percentage of apoptotic cells (HeLa cells [3]; 10 μM): 63.4%; change of caspase-3/7 activity [4]: approximately 40%; change of caspase-8 activity (caspase-8 in HeLa cells): no significant changes; change of caspase-9 activity (caspase-9 in HeLa cells): no significant changes; cells with increased level of ROS production (HeLa cells [5]): 37.7% |
| COc1ccc(C=NNC(=O)CN2C(=O)NC(c3ccccc3)(c3ccccc3)C2=O)cc1OC [Compound 8, N′-(3,4-Dimethoxybenzylidene)-2-(2,5-dioxo-4,4-diphenylimidazolidin-1-yl)acetohydrazide] | 60 ± 3.3 µM | 162 ± 2.3 µM | 154 ± 1.1 µM | – | – |
| O=C(CN1C(=O)NC(c2ccccc2)(c2ccccc2)C1=O)NN=Cc1ccc(Cl)cc1 [Compound 5, N'-(4-Chlorobenzylidene)-2-(2,5-dioxo-4,4-diphenylimidazolidin-1-yl)acetohydrazide] | 123 ± 2.6 µM | 157 ± 1.4 µM | 196 ± 1.7 µM | – | – |
| CC(=O)O[C@@]12CO[C@@H]1C[C@H](O)[C@@]1(C)C(=O)[C@H](O)C3=C(C)[C@@H](OC(=O)[C@H](O)[C@@H](NC(=O)OC(C)(C)C)c4ccccc4)C[C@@](O)([C@@H](OC(=O)c4ccccc4)[C@H]21)C3(C)C [Docetaxel, reference compound] | 100 ± 3.8 µM | 100 µM | 100 ± 2.2 µM | 83 µM | IC50 (A549 cells; [7]): 50 ± 1.3 µM |
| COc1cc(OC)c(OC)cc1C=NNC(=O)CN1C(=O)NC(c2ccccc2)(c2ccccc2)C1=O [Compound 12] | – | – | – | – | IC50 (HeLa cells [1]; Alamar Blue, 24 h treatment): 39 ± 3.1 µM; IC50 (A549 cells; [7]): 116 ± 1.3 µM; IC50 (MDA-MB-231 cells; Alamar Blue, 24 h treatment): > 350 µM |
| COc1cc(C=NNC(=O)CN2C(=O)NC(c3ccccc3)(c3ccccc3)C2=O)ccc1O [Compound 9, 2-(2,5-Dioxo-4,4-diphenylimidazolidin-1-yl)-N′-(4-hydroxy-3-methoxybenzylidene)acetohydrazide] | 50 ± 1 µM | 175 ± 4.3 µM | 136 ± 3.9 µM | – | – |
| O=C(CN1C(=O)NC(c2ccccc2)(c2ccccc2)C1=O)NN=C1C(=O)Nc2ccc([N+](=O)[O-])cc21 [Compound 18, 2-(2,5-Dioxo-4,4-diphenylimidazolidin-1-yl)-N′-(5-nitro-2-oxoindolin-3-ylidene)acetohydrazide] | 30 ± 1.2 µM | 229 ± 5.2 µM | 80 ± 0.7 µM | 113 µM | IC50 (EGFR): 0.37 ± 0.01 µM; IC50 (VEGFR2): 2.52 ± 0.09 µM |
| COc1ccc2c(c1)C(=NNC(=O)CN1C(=O)NC(c3ccccc3)(c3ccccc3)C1=O)C(=O)N2 [Compound 19, 2-(2,5-Dioxo-4,4-diphenylimidazolidin-1-yl)-N′-(5-methoxy-2-oxoindolin-3-ylidene)acetohydrazide] | 118 ± 1.3 µM | 170 ± 2.2 µM | 174 ± 2.9 µM | – | – |
